Source: ChEMBL document CHEMBL5338825, “Structure-Based Discovery of Inhibitors of the SARS-CoV-2 Nsp14 N7-Methyltransferase” (J Med Chem, 2023)
Activity calls are given as the source filed them. The calls are words filed in the database; no cut-off is given here.

How the values were obtained:
[1] = target: Histone-lysine N-methyltransferase SMYD3 (Homo sapiens) (UniProt Q9H7B4); experiment: Inhibition of human SMYD3 using biotin-tagged MAP3K2 and 3H-SAM as substrate at 10 uM incubated for 1 hrs by TopCount scintillation proximity assay relative to control
Sequence of Histone-lysine N-methyltransferase SMYD3 (Homo sapiens) (Q9H7B4 whole entry): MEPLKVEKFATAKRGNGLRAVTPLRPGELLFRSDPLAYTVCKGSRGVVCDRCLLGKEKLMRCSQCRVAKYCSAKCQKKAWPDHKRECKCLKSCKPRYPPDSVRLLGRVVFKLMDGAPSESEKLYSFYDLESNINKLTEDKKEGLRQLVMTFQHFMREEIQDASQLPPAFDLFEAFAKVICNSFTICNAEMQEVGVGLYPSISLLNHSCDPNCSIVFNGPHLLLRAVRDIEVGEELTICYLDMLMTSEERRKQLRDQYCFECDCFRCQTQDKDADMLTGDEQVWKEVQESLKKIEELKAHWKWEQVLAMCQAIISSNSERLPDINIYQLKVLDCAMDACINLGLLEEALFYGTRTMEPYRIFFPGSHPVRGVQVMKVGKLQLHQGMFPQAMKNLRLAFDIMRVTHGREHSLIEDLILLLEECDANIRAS
Summary of the method: (§1)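 Selectivity panel against human SAM-dependent methyltransferases, radiometric format. Single test concentration of 10 μM, triplicate, read as percent inhibition.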

[2] = target: Histone-lysine N-methyltransferase ASH1L (Homo sapiens) (UniProt Q9NR48); experiment: Inhibition of human ASH1L using chicken nucleosome and 3H-SAM as substrate at 10 uM incubated for 1 hrs by TopCount scintillation proximity assay relative to control
Summary of the method: (§2)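 Human methyltransferase panel, radiometric assays. Each compound tested at a single 10 μM concentration in triplicate. Enzymes inhibited by more than 50% were taken on to concentration–response.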

[3] = organism: Homo sapiens; experiment: Inhibition of MDH (unknown origin) using oxaloacetic acid as substrate preincubated with compound for 5 mins followed by substrate addition and measured after 1.5 min in the presence of NADH by absorbance based plate reader analysis; conditions: time 6.5 min
Summary of the method: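 MDH assay at room temperature in 50 mM KPi, pH 7.0, with 1% v/v DMSO final. Compound preincubated 5 min with 2 nM enzyme. Reaction started with 200 μM NADH plus 200 μM oxaloacetic acid, and absorbance followed at 340 nm for 1 min 30 s. Initial rate divided by the DMSO control rate. Single top concentration in triplicate; eight-point half-log curves in triplicate where inhibition exceeded 40%.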

[4] = target: Histone-lysine N-methyltransferase NSD3 (Homo sapiens) (UniProt Q9BZ95); experiment: Inhibition of human NSD3 using chicken nucleosome and 3H-SAM as substrate at 10 uM incubated for 1 hrs by TopCount scintillation proximity assay relative to control; summary of the method: as §2
[5] = target: Protein arginine N-methyltransferase 1 (Homo sapiens, UniProt Q99873); experiment: Inhibition of human PRMT1 using biotin-tagged Histone H4 and 3H-SAM as substrate at 10 uM incubated for 1 hrs by TopCount scintillation proximity assay relative to control; summary of the method: as §2
[6] = target: Histone-lysine N-methyltransferase PRDM9 (Homo sapiens) (UniProt Q9NQV7); experiment: Inhibition of human PRDM9 using biotin-tagged Histone H3 and 3H-SAM as substrate at 10 uM incubated for 1 hrs by TopCount scintillation proximity assay relative to control; summary of the method: as §2
Sequence of Histone-lysine N-methyltransferase PRDM9 (Homo sapiens) (Q9NQV7 whole entry): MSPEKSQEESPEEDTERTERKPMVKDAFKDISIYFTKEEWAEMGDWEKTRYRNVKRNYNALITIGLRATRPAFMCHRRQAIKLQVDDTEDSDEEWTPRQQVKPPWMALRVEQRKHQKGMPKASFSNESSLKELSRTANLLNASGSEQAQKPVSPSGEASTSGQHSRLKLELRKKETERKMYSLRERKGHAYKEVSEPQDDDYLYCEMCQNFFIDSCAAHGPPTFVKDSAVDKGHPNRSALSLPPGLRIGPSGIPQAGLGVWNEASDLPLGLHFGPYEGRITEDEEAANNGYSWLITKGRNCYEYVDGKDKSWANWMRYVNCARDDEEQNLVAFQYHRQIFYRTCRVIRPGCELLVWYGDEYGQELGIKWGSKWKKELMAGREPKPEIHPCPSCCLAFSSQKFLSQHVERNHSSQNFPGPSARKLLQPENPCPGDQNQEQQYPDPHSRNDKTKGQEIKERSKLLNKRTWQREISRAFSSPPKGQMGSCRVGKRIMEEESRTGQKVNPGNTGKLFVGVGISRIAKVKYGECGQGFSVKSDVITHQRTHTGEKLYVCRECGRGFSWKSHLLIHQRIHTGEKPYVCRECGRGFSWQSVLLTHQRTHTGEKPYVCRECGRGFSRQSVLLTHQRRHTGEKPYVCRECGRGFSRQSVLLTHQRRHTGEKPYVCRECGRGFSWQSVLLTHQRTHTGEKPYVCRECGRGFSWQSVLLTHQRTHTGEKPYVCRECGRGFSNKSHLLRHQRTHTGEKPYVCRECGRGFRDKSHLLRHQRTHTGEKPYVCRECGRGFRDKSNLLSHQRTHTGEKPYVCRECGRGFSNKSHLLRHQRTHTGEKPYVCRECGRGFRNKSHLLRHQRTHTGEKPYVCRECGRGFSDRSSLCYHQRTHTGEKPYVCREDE

[7] = target: Histone-lysine N-methyltransferase, H3 lysine-79 specific (Homo sapiens, UniProt Q8TEK3); experiment: Inhibition of human DOT1L using chicken nucleosome and 3H-SAM as substrate at 10 uM incubated for 1 hrs by TopCount scintillation proximity assay relative to control; summary of the method: as §2
Sequence of Histone-lysine N-methyltransferase, H3 lysine-79 specific (Q8TEK3 whole entry, looked up): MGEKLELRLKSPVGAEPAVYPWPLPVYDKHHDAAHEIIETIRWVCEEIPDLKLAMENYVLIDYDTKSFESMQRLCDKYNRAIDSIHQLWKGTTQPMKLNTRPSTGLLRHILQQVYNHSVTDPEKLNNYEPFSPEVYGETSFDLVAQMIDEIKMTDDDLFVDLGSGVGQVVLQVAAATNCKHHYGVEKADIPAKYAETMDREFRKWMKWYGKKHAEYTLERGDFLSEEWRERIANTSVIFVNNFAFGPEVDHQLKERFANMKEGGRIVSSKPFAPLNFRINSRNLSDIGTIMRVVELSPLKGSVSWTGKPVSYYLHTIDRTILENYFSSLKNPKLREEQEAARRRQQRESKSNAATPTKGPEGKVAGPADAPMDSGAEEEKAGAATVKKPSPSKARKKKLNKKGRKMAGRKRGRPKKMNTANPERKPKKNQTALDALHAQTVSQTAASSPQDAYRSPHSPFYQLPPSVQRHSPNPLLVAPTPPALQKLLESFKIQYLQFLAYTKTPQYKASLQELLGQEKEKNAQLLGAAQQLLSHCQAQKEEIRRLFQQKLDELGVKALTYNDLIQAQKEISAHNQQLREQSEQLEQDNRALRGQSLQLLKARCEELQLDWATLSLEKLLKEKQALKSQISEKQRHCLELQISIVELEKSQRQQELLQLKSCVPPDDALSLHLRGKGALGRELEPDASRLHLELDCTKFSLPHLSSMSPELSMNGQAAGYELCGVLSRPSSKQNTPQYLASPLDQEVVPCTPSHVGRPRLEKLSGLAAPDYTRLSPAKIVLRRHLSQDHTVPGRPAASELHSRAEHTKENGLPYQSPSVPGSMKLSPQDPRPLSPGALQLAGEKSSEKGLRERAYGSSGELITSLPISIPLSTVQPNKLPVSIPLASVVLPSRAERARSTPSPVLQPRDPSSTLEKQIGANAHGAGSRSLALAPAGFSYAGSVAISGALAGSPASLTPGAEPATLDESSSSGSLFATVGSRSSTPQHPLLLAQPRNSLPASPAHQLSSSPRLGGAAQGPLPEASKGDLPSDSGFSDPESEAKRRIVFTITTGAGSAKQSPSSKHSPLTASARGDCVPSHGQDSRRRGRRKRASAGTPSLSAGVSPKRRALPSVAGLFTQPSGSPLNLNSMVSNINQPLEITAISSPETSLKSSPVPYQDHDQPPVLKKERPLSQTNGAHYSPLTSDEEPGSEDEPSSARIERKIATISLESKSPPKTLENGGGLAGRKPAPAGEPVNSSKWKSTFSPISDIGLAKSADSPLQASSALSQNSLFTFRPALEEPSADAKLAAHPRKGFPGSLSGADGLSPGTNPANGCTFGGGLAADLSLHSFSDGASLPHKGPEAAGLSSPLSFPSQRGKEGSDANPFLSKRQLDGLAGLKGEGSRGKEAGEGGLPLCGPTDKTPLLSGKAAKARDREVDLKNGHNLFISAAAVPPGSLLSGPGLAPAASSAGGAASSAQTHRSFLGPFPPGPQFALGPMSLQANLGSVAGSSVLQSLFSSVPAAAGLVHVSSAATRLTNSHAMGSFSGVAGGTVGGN

[8] = target: Protein arginine N-methyltransferase 5 (Homo sapiens) (UniProt O14744); experiment: Inhibition of human PRMT5 using biotin-tagged Histone H4 and 3H-SAM as substrate at 10 uM incubated for 1 hrs by TopCount scintillation proximity assay relative to control; summary of the method: as §2
Sequence of Protein arginine N-methyltransferase 5 (Homo sapiens) (O14744 whole entry): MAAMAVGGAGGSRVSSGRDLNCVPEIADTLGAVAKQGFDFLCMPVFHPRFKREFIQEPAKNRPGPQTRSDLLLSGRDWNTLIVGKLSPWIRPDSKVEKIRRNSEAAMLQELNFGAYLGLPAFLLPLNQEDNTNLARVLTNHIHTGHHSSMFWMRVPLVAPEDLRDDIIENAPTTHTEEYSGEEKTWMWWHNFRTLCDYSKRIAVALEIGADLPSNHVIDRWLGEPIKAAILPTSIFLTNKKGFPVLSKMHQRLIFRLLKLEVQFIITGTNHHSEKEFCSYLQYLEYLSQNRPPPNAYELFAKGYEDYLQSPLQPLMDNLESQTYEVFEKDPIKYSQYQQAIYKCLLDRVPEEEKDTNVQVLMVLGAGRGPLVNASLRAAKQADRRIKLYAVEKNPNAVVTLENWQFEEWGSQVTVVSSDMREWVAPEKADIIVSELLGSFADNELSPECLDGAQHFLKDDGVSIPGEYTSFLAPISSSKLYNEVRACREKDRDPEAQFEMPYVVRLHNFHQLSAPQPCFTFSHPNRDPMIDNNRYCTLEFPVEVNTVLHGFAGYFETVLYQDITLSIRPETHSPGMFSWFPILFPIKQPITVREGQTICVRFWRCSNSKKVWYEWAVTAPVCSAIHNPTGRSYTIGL

[9] = target: Histone-lysine N-methyltransferase EHMT1 (Homo sapiens) (UniProt Q9H9B1); experiment: Inhibition of human GLP using biotin-tagged Histone H3 and 3H-SAM as substrate at 10 uM incubated for 1 hrs by TopCount scintillation proximity assay relative to control; summary of the method: as §2
[10] = target: Protein arginine N-methyltransferase 6 (Homo sapiens) (UniProt Q96LA8); experiment: Inhibition of human PRMT6 using biotin-tagged Histone H4 and 3H-SAM as substrate at 10 uM incubated for 1 hrs by TopCount scintillation proximity assay relative to control; summary of the method: as §2
Sequence of Protein arginine N-methyltransferase 6 (Homo sapiens) (Q96LA8 whole entry, looked up): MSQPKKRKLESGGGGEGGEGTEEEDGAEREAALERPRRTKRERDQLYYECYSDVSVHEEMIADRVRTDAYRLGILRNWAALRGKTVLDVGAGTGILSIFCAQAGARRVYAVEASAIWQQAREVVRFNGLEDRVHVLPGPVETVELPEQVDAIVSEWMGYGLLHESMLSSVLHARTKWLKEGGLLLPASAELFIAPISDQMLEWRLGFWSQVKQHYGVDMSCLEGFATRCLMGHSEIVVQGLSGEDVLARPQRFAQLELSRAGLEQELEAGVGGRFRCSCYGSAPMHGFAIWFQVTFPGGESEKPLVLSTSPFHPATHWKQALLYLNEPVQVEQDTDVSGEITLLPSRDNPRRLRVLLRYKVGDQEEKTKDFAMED

[11] = target: Histone-lysine N-methyltransferase SETDB1 (Homo sapiens) (UniProt Q15047); experiment: Inhibition of human SETDB1 using biotin-tagged Histone H3 and 3H-SAM as substrate at 10 uM incubated for 1 hrs by TopCount scintillation proximity assay relative to control; summary of the method: as §1
[12] = target: Histone-lysine N-methyltransferase SUV39H2 (Homo sapiens) (UniProt Q9H5I1); experiment: Inhibition of human SUV39H2 using Biotin-tagged histone H3 and 3H-SAM as substrate at 10 uM incubated for 1 hrs by TopCount scintillation proximity assay relative to control; summary of the method: as §1
Sequence of Histone-lysine N-methyltransferase SUV39H2 (Homo sapiens) (Q9H5I1 whole entry): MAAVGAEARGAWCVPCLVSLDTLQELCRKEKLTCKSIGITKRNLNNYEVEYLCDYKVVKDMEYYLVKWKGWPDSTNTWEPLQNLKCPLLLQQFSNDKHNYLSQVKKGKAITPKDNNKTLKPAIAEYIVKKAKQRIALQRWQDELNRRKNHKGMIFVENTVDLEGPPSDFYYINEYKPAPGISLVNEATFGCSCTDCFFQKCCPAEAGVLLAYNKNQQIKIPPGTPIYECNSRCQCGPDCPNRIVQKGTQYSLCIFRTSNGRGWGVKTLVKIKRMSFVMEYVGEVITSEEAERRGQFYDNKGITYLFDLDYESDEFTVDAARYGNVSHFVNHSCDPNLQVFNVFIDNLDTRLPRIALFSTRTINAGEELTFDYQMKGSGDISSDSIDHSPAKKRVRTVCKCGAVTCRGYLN

[13] = target: Histone-lysine N-methyltransferase SUV39H1 (Homo sapiens) (UniProt O43463); experiment: Inhibition of human SUV39H1 using Biotin-tagged histone H3 and 3H-SAM as substrate at 10 uM incubated for 1 hrs by TopCount scintillation proximity assay relative to control; summary of the method: as §1
Sequence of Histone-lysine N-methyltransferase SUV39H1 (Homo sapiens) (O43463 whole entry): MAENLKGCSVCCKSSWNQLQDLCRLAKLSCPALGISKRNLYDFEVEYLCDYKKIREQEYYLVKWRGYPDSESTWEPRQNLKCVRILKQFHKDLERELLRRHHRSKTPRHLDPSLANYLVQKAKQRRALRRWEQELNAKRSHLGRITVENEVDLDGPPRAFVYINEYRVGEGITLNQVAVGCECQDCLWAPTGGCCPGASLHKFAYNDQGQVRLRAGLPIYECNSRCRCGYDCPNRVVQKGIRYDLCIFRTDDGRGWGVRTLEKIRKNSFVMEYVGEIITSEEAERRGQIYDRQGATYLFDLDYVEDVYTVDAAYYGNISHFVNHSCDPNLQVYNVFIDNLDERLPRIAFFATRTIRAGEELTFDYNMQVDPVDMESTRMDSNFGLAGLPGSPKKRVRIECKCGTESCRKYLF

[14] = target: Histone-lysine N-methyltransferase SETD7 (Homo sapiens) (UniProt Q8WTS6); experiment: Inhibition of human SETD7 using biotin-tagged Histone H3 and 3H-SAM as substrate at 10 uM incubated for 1 hrs by TopCount scintillation proximity assay relative to control; summary of the method: as §1
[15] = target: Histone-lysine N-methyltransferase 2C (Homo sapiens) (UniProt Q8NEZ4); experiment: Inhibition of human MLL3 using biotin-tagged Histone H3 and 3H-SAM as substrate at 10 uM incubated for 1 hrs by TopCount scintillation proximity assay relative to control; summary of the method: as §2
[16] = target: RNA 5'-monophosphate methyltransferase (Homo sapiens) (UniProt Q7Z5W3); experiment: Inhibition of human BCDIN3D using biotin-tagged microRNA-145 and 3H-SAM as substrate at 10 uM incubated for 1 hrs by TopCount scintillation proximity assay relative to control; summary of the method: as §2
Sequence of RNA 5'-monophosphate methyltransferase (Homo sapiens) (Q7Z5W3 whole entry): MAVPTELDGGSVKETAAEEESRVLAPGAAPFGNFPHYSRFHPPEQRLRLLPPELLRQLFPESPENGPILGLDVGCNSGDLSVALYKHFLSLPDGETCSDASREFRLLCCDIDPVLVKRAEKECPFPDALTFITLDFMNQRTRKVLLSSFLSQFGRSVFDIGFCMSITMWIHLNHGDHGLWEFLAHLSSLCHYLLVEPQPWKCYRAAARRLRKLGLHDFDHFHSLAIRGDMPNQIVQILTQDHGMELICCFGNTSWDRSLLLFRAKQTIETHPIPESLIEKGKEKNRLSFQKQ

[17] = test system: Bacteria; experiment: Inhibition of beta-lactamase AmpC (unknown origin) pre-incubated with compound for 5 mins followed by substrate addition and measured after 1.5 mins by absorbance based plate reader analysis; conditions: time 6.5 min
Summary of the method: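 AmpC at 2 nM preincubated 5 min with compound at room temperature in 50 mM KPi, pH 7.0, with 1% v/v DMSO. Started with 50 μM CENTA (read at 405 nm) or 50 μM nitrocefin (read at 490 nm), monitored 1 min 30 s. Initial rate taken as % of DMSO control. Top concentration in triplicate; eight-point half-log curves in triplicate where inhibition exceeded 40%.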

[18] = target: Replicase polyprotein 1ab (Severe acute respiratory syndrome coronavirus 2) (UniProt P0DTD1); experiment: Competitive inhibition of N-terminal 6His/SUMO-tagged SARS-CoV-2 NSP14 expressed in Escherichia coli Rosetta 2 (DE3) PlysS cells using 5'GpppACCCCCCCCC-Biotin 3' and 3H-SAM as substrates at increasing concentration incubated for 30 mins by TopCount scintillation proximity assay
Summary of the method: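 Competition pattern read from IC50 shifts. […] Separately, SAM fixed at 1.25 μM (5× Km) with RNA varied up to 0.5 μM (10× Km). A linear rise of IC50 with substrate concentration was taken as competitive inhibition.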

[19] = target: Histone-lysine N-methyltransferase 2A (Homo sapiens, UniProt Q03164); experiment: Inhibition of human MLL1 using biotin-tagged Histone H3 and 3H-SAM as substrate at 10 uM incubated for 1 hrs by TopCount scintillation proximity assay relative to control; summary of the method: as §2
[20] = target: Protein arginine N-methyltransferase 9 (Homo sapiens) (UniProt Q6P2P2); experiment: Inhibition of human PRMT9 using biotin-tagged SAP145 and 3H-SAM as substrate at 10 uM incubated for 1 hrs by TopCount scintillation proximity assay relative to control; summary of the method: as §2
[21] = target: Histone-lysine N-methyltransferase NSD2 (Homo sapiens) (UniProt O96028); experiment: Inhibition of human NSD2 using chicken nucleosome and 3H-SAM as substrate at 10 uM incubated for 1 hrs by TopCount scintillation proximity assay relative to control; summary of the method: as §2

## Cc1c(C(=O)/C=C/c2ccc(O)c([N+](=O)[O-])c2)c(C#N)c2n1CCC2
[1]
  inhibition: < 50%
[2]
  inhibition: < 50%
[3]
  inhibition: Active
[4]
  inhibition: < 50%
[5]
  inhibition: < 50%
[6]
  inhibition: < 50%
[7]
  inhibition: < 50%
[8]
  inhibition: < 50%
[9]
  inhibition: < 50%
[10]
  inhibition: < 50%
[11]
  inhibition: < 50%
[12]
  inhibition: < 50%
[13]
  inhibition: < 50%
[14]
  inhibition: < 50%
[15]
  inhibition: < 50%
[16]
  inhibition: < 50%
[17]
  inhibition: Active
[18]
  inhibition: Active
[19]
  inhibition: < 50%
[20]
  inhibition: < 50%
[21]
  inhibition: < 50%
